# PG9 Ab binder: PG9 antibody binding by small molecule | TR-FRET gp120-PG9 antibody binding | inhibition, % at 6.7 µM | actives 0.43% (n = 360,000) | AID 624416; in the data active = inhibition above about 8.5%
# UCH37 inh: inhibitors of human deubiquitinating enzyme UCH37 | actives 0.33% (n = 330,000) | AID 588478 | inhibition, % (no concentration beside the values) | purified proteasome/UCH37, Ub-AMC cleavage fluorescence;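 active = mean inhibition over replicate wells above about 20%, limit read from the data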;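 also: 0% = compound-free wells with enzyme and 100% = wells lacking proteasome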
#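 Material: human UCH37 enzyme supplied as purified proteasome complex. Measure: % inhibition of Ub-AMC cleavage fluorescence. Medium: pH 7.4 Tris-HCl (50 mM) with ovalbumin, ATP-MgCl2, DTT. Times: 30 min preincubation with enzyme, 25 min cleavage at room temperature. Detection: AMC fluorescence intensity at 355/460 nm.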
# Rce1 inhib: blocks yeast Ras-converting enzyme; actives 0.27% (n = 290,000); yeast membranes, quenched prenylated peptide cleavage fluorescence; calls only; Q03530; AID 2563;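 active = fall in fluorescence gain of 50% or more versus controls, with final raw signal at or below 3038400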;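 also: plate controls were neutral control wells for no effect and wells lacking membranes for full effect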
# MIN6 prolif: induces beta-cell replication in MIN6 cells | MIN6 cells proliferation, ATPlite luminescence, 48 h; cells starved in 0.2% serum; 100% = growth in 10% serum | proliferation, % at 10 µM | actives 0.29% (n = 330,000) | AID 2380;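 active = compounds whose signal lies at least 3.5 SD above the mean of all wells on their plate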;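 also: 0% = DMSO-treated cells in low-serum medium and 100% = 10% serum control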
# Rev-erbA mod: Rev-erb alpha (human) modulation; AID 1259318; activity, % at 10 µM; Rev-erbα–FITC-DNA binding, fluorescence polarization, 90 min; P20393; actives 0.79% (n = 370,000);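 active = activity above about 14%, limit read from the data; passing the limit was not always enough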;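 also: 0% = DMSO wells with 35 nM protein and 100% = DMSO wells with 750 nM protein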
# Target sequence (P20393 whole entry, looked up): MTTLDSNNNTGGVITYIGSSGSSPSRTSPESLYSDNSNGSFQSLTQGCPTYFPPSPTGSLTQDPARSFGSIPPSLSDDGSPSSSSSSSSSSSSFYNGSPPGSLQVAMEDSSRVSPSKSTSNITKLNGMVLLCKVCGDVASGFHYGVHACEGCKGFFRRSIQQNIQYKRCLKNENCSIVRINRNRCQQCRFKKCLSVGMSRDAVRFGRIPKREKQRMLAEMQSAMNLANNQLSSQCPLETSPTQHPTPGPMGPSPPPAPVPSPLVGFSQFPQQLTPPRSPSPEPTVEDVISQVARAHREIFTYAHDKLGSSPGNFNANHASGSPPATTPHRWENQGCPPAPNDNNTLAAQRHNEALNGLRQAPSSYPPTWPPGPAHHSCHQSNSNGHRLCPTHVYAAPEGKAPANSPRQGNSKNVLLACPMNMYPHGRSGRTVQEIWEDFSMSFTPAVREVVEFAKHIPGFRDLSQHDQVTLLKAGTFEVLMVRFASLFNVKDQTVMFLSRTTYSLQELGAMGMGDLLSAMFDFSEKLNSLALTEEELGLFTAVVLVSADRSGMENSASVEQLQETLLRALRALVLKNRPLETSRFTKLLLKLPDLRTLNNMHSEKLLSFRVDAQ
# Yeast superoxide: yeast age-related superoxide inhibition as caloric restriction mimetic; S. cerevisiae aged cells, superoxide DHE fluorescence; active compounds read low; actives 0.18% (n = 330,000); superoxide response (% of plate mean), % at 10 µM;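 active = superoxide response under a set limit, about three screen SD below normal, cut at about 65% in these data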;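 also: yeast aged for seven days with compound at 30 °C before DHE staining; 100% = average MFI of all compound-treated wells on the plate with controls excluded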
# PG9 binder conf: PG9 antibody binding, confirmed; TR-FRET PG9 antibody binding, biochemical; actives 90% (n = 1,500); shares compounds with PG9 Ab binder; inhibition, % at 6.7 µM; in the data active = inhibition above about 9%
# PGV04 counter: binds control antibody PGV04 in PG9 binder counter-screen; shares compounds with PG9 Ab binder; TR-FRET PGV04 antibody-gp120 binding, biochemical; AID 651604; inhibition, % at 6.7 µM; actives 95% (n = 1,500); in the data active = inhibition above about 9.5%
# PG9 binder DR: small molecules binding HIV-1 gp120 antibody PG9; IC50, µM; TR-FRET PG9 antibody-gp120 binding inhibition; 95 tested, under 10 active; AID 651848; shares compounds with PG9 Ab binder; in the data active = IC50 below about 10 µM
# PGV04 binding DR: binds control antibody PGV04 in PG9 counter-screen; shares compounds with PG9 Ab binder; TR-FRET binding to control antibody PGV04; IC50, µM; actives 20% (n = 95)
# PG126 binding DR: PG126 binding, dose response counter-screen; actives 20% (n = 95); shares compounds with PG9 Ab binder; TR-FRET binding to antibody PG126, counterscreen; IC50, µM
# NR1D1 mod conf: Rev-erb alpha (human) modulation, hit confirmation. shares compounds with Rev-erbA mod. Rev-erb alpha FITC-DNA binding, fluorescence polarization, 90 min. activation, % at 25 µM. actives 61% (n = 3,000). AID 1259319;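 active = activation at or above a set limit, or at least 3 SD above the negative control mean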;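 also: 0% = 35 nM protein with DMSO and 100% = 750 nM protein high control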
# RORg counter: counter-screen for Rev-erb alpha modulators: RORgamma DNA binding | shares compounds with Rev-erbA mod | purified RORgamma protein-FITC-DNA binding, fluorescence polarization | IC50, µM | actives 8% (n = 910) | AID 1259320;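 active = Compounds whose fitted half-maximal concentration for disrupting protein-DNA binding is below 10 micromolar; the record names Rev-erb in its text, so the target is in doubt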
# Starred values were filed as active, the others as inactive; i = inactive; . = not tested or not shown. Rows were chosen to be rich in hits. Some 1.9% of all compounds tested hit in one or more screens of this group. Rule as the data show it, unless noted: active = IC50 below about 9 µM; inactive = the rest.
SMILES,PG9 Ab binder,UCH37 inh,Rce1 inhib,MIN6 prolif,Rev-erbA mod,Yeast superoxide,PG9 binder conf,PGV04 counter,NR1D1 mod conf,others
COc1ccc(C(=O)ON=C(C)c2ccccc2)cc1,.,-0.9,.,.,.,.,.,.,.,
Cc1ccc(SCc2c(C(=O)NN=CC3CC=CCC3)nnn2-c2nonc2N)cc1 (stereo not given),.,5.2,.,.,.,.,.,.,.,
O=C(O)c1cccc(O)c1O,-0.4,0.0,i,-4.8,-11.1,101.2,.,.,.,
CC1=NNC(=O)C1CCC(=O)NN=Cc1ccccc1[N+](=O)[O-] (stereo not given),.,1.3,.,.,.,.,.,.,.,
N#Cc1ccc(Cn2ccc3ccc(-c4ccc5ccn(C(=O)C6CCC6)c5c4)cc32)cc1,.,.,.,.,16.4,.,.,.,.,
N#Cc1c(-c2ccccc2)cc(-c2ccccc2)nc1Br,8.7*,-4.0,i,-1.3,28.5*,105.8,14.1*,17.4*,10.1,
COc1cccc(OCc2nc3ncc(Br)cc3[nH]2)c1,51.0*,4.2,i,-3.3,25.9*,100.5,51.9*,64.2*,17.0*,
O=C(O)c1cc(-c2cccs2)nc2ccc(Br)cc12,40.4*,.,i,-1.4,6.1,87.3,54.5*,77.1*,.,
COC(=O)Cn1c(=NC(=O)c2ccc(OC)cc2)sc2cc(OC)ccc21,64.3*,-199.2,i,1.6,34.0*,99.2,49.0*,59.9*,-3.1,
COc1cc(OC)cc(-c2oc(=O)c3cc(OC)c(OC)cc3c2C#CCCO)c1,24.7*,-46.7,.,0.5,20.8*,79.8,36.2*,42.0*,-11.4,
COC(=O)c1ccc(CNC(=O)CNC(=O)c2sc3ccccc3c2Cl)cc1,-1.6,0.2,i,4.3,2.0,108.6,.,.,.,
CC(C)(C)c1cc(C(=O)NN=Cc2cc3c(cc2Br)OCO3)n[nH]1,.,-2.6,.,.,.,.,.,.,.,
CC[n+]1c(/C=C/Nc2ccccc2)oc2ccccc21,-0.3,8.9,i,-2.5,-2.4,96.2,.,.,.,
Nc1nnnn1N=Cc1ccc(Br)cc1,.,1.7,.,.,.,.,.,.,.,
Cc1c(-c2ccc(Cl)cc2)oc(=O)c2c(N)n(-c3ccccc3)nc12,36.2*,.,i,-2.2,48.6*,105.2,30.6*,39.5*,49.0*,RORg counter=>40
Cc1cc(OCC(=O)Nc2cccnc2)c2c(C)c(C)c(=O)oc2c1,15.0*,-8.4,i,-2.4,19.1*,98.3,14.0*,16.3*,-0.4,
CCCCCC=NNC(=O)Cc1ccc([N+](=O)[O-])cc1,.,0.4,.,.,.,.,.,.,.,
N#Cc1c(N)nc2c3c(sc(=N)c2c1N)NC(=O)CC3c1c(F)cccc1Cl (stereo not given),17.1*,.,i,-2.4,58.0*,97.9,22.1*,29.8*,61.5*,RORg counter=2.9*
CN(C)c1nc(NN=Cc2ccc(Cl)c([N+](=O)[O-])c2)nc(Nc2ccc(F)cc2)n1,.,4.1,.,.,.,.,.,.,.,
Cn1cc(C=Nn2cnc3scc(-c4ccc(Cl)cc4)c3c2=O)c2ccccc21,.,-10.6,.,.,.,.,.,.,.,
Cc1ccc(N=Nc2c(C)[nH]n(C(N)=S)c2=O)cc1C,-3.4,1.7,i,0.0,0.6,113.3,.,.,.,
CCOC(=O)c1sc(NC(=O)c2ccco2)nc1-c1ccccc1,10.2*,-3.3,i,3.5,45.8*,85.0,30.3*,56.8*,25.4*,
Cc1cc(C)cc(OCc2nc3ncc(Br)cc3[nH]2)c1,34.4*,3.7,i,-1.9,61.9*,119.4,47.4*,62.6*,38.5*,RORg counter=>40
O=C(NN=Cc1ccc(OC(=O)c2cccs2)cc1)c1ccc(Cl)cc1,.,4.1,.,.,.,.,.,.,.,
Cc1ccc(NC(=S)Nc2nc(CC(=O)Nc3ccccc3)cs2)cc1,15.9*,-0.1,i,-2.4,100.9*,98.3,10.9*,9.7*,90.8*,PG9 binder DR=>67;PGV04 binding DR=i;PG126 binding DR=i;RORg counter=>40
SMILES,PG9 Ab binder,UCH37 inh,Rce1 inhib,MIN6 prolif,Rev-erbA mod,Yeast superoxide,PG9 binder conf,PGV04 counter,NR1D1 mod conf,others
CCOc1cc(/C=C2\SC(N)=NC2=O)ccc1O,-14.9,6.5,i,-0.4,6.8,94.7,.,.,.,
COc1ccc(S(=O)(=O)N(CC(=O)NN=Cc2cccs2)c2cc(C)cc(C)c2)cc1OC,.,5.4,.,.,.,.,.,.,.,
N#Cc1c(N)nc2c3c(sc(=N)c2c1N)NC(=O)CC3c1ccccc1 (stereo not given),56.8*,-115.5,i,-1.9,29.4*,91.7,55.0*,70.7*,40.9*,RORg counter=>40
Cc1ccccc1N(C(=O)c1snc(C(N)=O)c1N)C(C(=O)NCc1ccccc1)c1ccc(O)cc1 (stereo not given),29.8*,-87.6,i,1.7,18.7*,92.6,30.8*,45.0*,-5.8,
ON=C(c1ccc(F)cc1)C1CC1c1c(F)cccc1Cl (stereo not given),.,2.8,.,.,.,.,.,.,.,
CCCCNS(=O)(=O)c1ccc2nc(-c3cccnc3)cc(C(=O)NCCCOC)c2c1,11.3*,5.8,i,-0.4,-0.1,100.6,12.6*,14.8*,.,
O=C(NN=Cc1c(O)ccc2ccccc12)c1cccc(C(F)(F)F)c1,.,3.5,.,.,.,.,.,.,.,
O=C(COc1ncnc2cc([N+](=O)[O-])ccc12)N(CCc1ccccc1)Cc1ccccc1,16.2*,4.2,i,0.0,0.7,94.4,26.3*,40.6*,.,
Cc1cc(C(=O)NN=Cc2ccc(-c3cccc(Cl)c3)o2)n[nH]1,.,-299.2,.,.,.,.,.,.,.,
COC(=O)c1c(NC(=O)CN2C(=O)NC3(CCc4ccccc4C3)C2=O)sc2c1CCCCC2 (stereo not given),15.0*,-2.4,.,-2.3,30.4*,120.6,21.9*,34.3*,25.8*,
CC(=O)c1nn(-c2ccccc2)cc1C(=O)c1ccc(C)cc1,-0.2,6.6,i,0.1,-6.5,91.2,.,.,.,
COc1cc(C=NNC(=O)CSc2ccccn2)ccc1O,.,8.4,.,.,.,.,.,.,.,
O=C(c1cc2cc(Cl)ccc2[nH]1)N1CCN(c2ccccn2)CC1,26.8*,1.3,i,-4.0,51.0*,107.5,7.2,23.0*,41.4*,RORg counter=5.37*

# Screens from PubChem.
